pIC50: −log10 of the molar value.
Key:
Plasmodium falciparum [1] = test: Antimalarial activity against chloroquine-resistant Plasmodium falciparum W2 by pLDH assay; type: functional, organism-based
Method in brief: (§1)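 P. falciparum clones D10 (CQ-sensitive, moderately mefloquine-resistant) and W2 (CQ-resistant, mefloquine-susceptible) kept in human A+ RBCs in RPMI 1640 with 10% A+ plasma, HEPES and glutamine under 1% O2/5% CO2/94% N2. Asynchronous cultures (1-1.5% parasitemia, 1% hematocrit) exposed to serial dilutions (DMSO <1% final) for 72 h at 37 °C. Parasite LDH read at OD650. IC50 reported as mean ± SD of four experiments in triplicate.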

Plasmodium falciparum [2] = test: Antimalarial activity against chloroquine-sensitive Plasmodium falciparum D10 by pLDH assay; type: functional, organism-based; method in brief: as §1

SMILES | pIC50 (Plasmodium falciparum [1]) | pIC50 (Plasmodium falciparum [2])
CC/C=C/[C@H](CC)C[C@@]1(C)C[C@@H](CC)[C@@H](CCOC(C)=O)OO1 | 6.34 | 6.08
CC[C@H](C[C@@]1(C)C[C@@H](CC)[C@@H](CC(=O)OC)OO1)C(=O)O | 5.91 | 5.92
CC[C@H](C[C@@]1(C)C[C@@H](CC)[C@@H](CC(=O)OC)OO1)C(=O)OC | 6.11 | 6.07
CC/C=C/[C@H](CC)C[C@@]1(C)C[C@@H](CC)[C@@H](CCOC)OO1 | 6.39 | 6.13
CC/C=C/[C@H](CC)C[C@@]1(C)C[C@@H](CC)[C@@H](CC(=O)OC)OO1 [PLAKORTIN] | 6.39 | 6.06
CC/C=C/[C@H](CC)C[C@@]1(C)C[C@@H](CC)[C@@H](CCO)OO1 | 6.32 | 6.08
C[C@@H]1CC[C@H]2[C@@H](C)C(=O)O[C@@H]3O[C@@]4(C)CC[C@@H]1[C@]32OO4 [ARTEMISININ] | 8.05 | 7.89
CC[C@H](C[C@@]1(C)C[C@@H](CC)[C@@H](CC(=O)OC)OO1)[C@@H]1O[C@H]1CC | 6.15 | 5.92
CC[C@H](C[C@@]1(C)C[C@@H](CC)[C@@H](CC(=O)OC)OO1)[C@H]1O[C@@H]1CC | 6.30 | 5.98

Reference: ChEMBL document CHEMBL1137345, “Endoperoxide derivatives from marine organisms: 1,2-dioxanes of the plakortin family as novel antimalarial agents” (J Med Chem, 2006)
